Experimental data reported in ChEMBL document CHEMBL4823323, “Monocyclic Nitro-heteroaryl Nitrones with Dual Mechanism of Activation: Synthesis and Antileishmanial Activity” (ACS Med Chem Lett, 2021).
Active and inactive are the calls of the source. No cut-off for these calls is given here.

Key:
[1] = tested on: Leishmania donovani; test: Antileishmanial activity against wild type Leishmania donovani promastigotes incubated for 72 hrs by resazurin dye based assay; assay type: functional, organism-based
Summary of the method: (§1)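 IC50 is the mean ± standard error of three independent experiments, each run in triplicate.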

[2] = tested on: Leishmania donovani; test: Antileishmanial activity against Leishmania donovani LdBOB derived from MHOM/SD/62/1 S-CL2D promastigotes overexpressing NTR1 incubated for 72 hrs by resazurin dye based assay; assay type: functional, organism-based; summary of the method: as §1
[3] = tested on: Leishmania donovani; test: Selectivity index, ratio of IC50 for antileishmanial activity against wild type Leishmania donovani promastigotes to IC50 for antileishmanial activity against Leishmania donovani LdBOB derived from MHOM/SD/62/1 S-CL2D promastigotes overexpressing NTR1; assay type: functional
[4] = Cytotoxicity against BALB/c mouse peritoneal macrophages assessed as reduction in cell viability incubated for 72 hrs by resazurin dye based fluorescence assay; design: species or system Peritoneal macrophage
Summary of the method: (§2)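 CC50 values are means of three independent experiments, each in triplicate, ± standard error; selectivity index taken as macrophage CC50 divided by intracellular amastigote EC50.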

[5] = tested on: Leishmania amazonensis; test: Antileishmanial activity against Leishmania amazonensis MHOM/BR/77/LTB 0016 promastigotes assessed as inhibition of parasite growth incubated for 72 hrs by resazurin dye based assay; assay type: functional, organism-based; details: MHOM/BR/77/LTB 0016, 72 h
Summary of the method: (§3)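 Values are averages of three independent experiments run in triplicate ± standard error.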

[6] = tested on: Leishmania infantum; test: Antileishmanial activity against Leishmania infantum MHOM/MA/67/ITMAP-263 promastigotes assessed as inhibition of parasite growth incubated for 72 hrs by resazurin dye based assay; assay type: functional, organism-based; details: MHOM/MA/67/ITMAP-263, 72 h; summary of the method: as §3
[7] = tested on: Leishmania amazonensis; test: Antileishmanial activity against intracellular Leishmania amazonensis MHOM/BR/77/LTB 0016 amastigotes infected in BALB/c mouse peritoneal macrophage assessed as reduced parasite growth incubated for 72 hrs by PANOTIC staining based assay; assay type: functional, organism-based; details: MHOM/BR/77/LTB 0016, Peritoneal macrophage; summary of the method: as §3
[8] = Electrochemical behavior of the compound in aprotic medium assessed as redox potential using glassy carbon electrode by cyclic voltammetry analysis; assay type: physicochemical
[9] = (§4) Selectivity index, ratio of CC50 for cytotoxicity against BALB/c mouse peritoneal macrophages assessed as reduction in cell viability incubated for 72 hrs by resazurin dye based fluorescence assay to IC50 for antileishmanial activity against intracellular Leishmania amazonensis MHOM/BR/77/LTB 0016 amastigotes infected in BALB/c mouse peritoneal macrophage; assay type: toxicity; details: read-out: Selectivity Index; summary of the method: as §2
[10] = tested on: Leishmania donovani; test: Antileishmanial activity against Leishmania donovani LdBOB derived from MHOM/SD/62/1 S-CL2D promastigotes overexpressing NTR2 incubated for 72 hrs by resazurin dye based assay; assay type: functional, organism-based; summary of the method: as §1
[11] = tested on: Leishmania donovani; test: Selectivity index, ratio of IC50 for antileishmanial activity against wild type Leishmania donovani promastigotes to IC50 for antileishmanial activity against Leishmania donovani LdBOB derived from MHOM/SD/62/1 S-CL2D promastigotes overexpressing NTR2; assay type: functional
[12] = tested on: Peritoneal macrophage; test: Induction of ROS production in mouse peritoneal macrophages at EC50 concentration measured upto 4 hrs by H2DCFDA probe based fluorescence analysis; assay type: functional, cell-based; details: time hrs <=4
Summary of the method: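 Murine peritoneal macrophages incubated 4 h with 0.5×, 1× and 2× EC50 of compounds (concentrations taken from the anti-promastigote assay); ROS quantified with H2DCFDA; means ± SD, n=3.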

[13] = tested on: Leishmania amazonensis; test: Induction of ROS production in Leishmania amazonensis promastigotes measured by H2DCFDA probe based fluorescence analysis; assay type: functional; details: time hrs <=4
Summary of the method: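 L. amazonensis promastigotes exposed to compounds at concentrations based on the anti-promastigote EC50, with ROS followed kinetically over 4 h using H2DCFDA fluorescence; means ± SD, n=3.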

[14] = tested on: Leishmania infantum; test: Antileishmanial activity against intracellular Leishmania infantum MHOM/MA/67/ITMAP-263 amastigotes infected in BALB/c mouse peritoneal macrophage assessed as reduced parasite growth incubated for 72 hrs by PANOTIC staining based assay; assay type: functional, organism-based; details: MHOM/MA/67/ITMAP-263, Peritoneal macrophage; summary of the method: as §3
[15] = as §4, with “infantum MHOM/MA/67/ITMAP-263” for “amazonensis MHOM/BR/77/LTB 0016”; assay type: toxicity; details: read-out: Selectivity Index; summary of the method: as §2
[16] = Aqueous solubility of the compound at pH 7.4 measured after 24 hrs by UHPLC-HRMS analysis; assay type: physicochemical; details: buffer
[17] = Chemical stability of the compound assessed as degradation product at pH 7 measured after 240 mins; assay type: physicochemical; details: buffer, pH 7, 4 h
[18] = Chemical stability of the compound assessed as degradation product at pH 2 measured after 240 mins; assay type: physicochemical; details: buffer, pH 2, 4 h
[19] = Stability in pooled mouse plasma at pH 7.4 assessed as parent compound remaining incubated for 240 mins by LC/MS/MS analysis; assay type: ADME, cell-free; details: pH 7.4, 4 h
[20] = Metabolic stability in human liver S9 fraction assessed as drug recovery at pH 7.4 in the presence of NADPH cofactor measured upto 60 mins by LC/MS/MS analysis; assay type: ADME, subcellular; details: s9, pH 7.4, 1 h
[21] = tested on: Leishmania infantum; test: (§5) Antileishmanial activity in Leishmania infantum promastigotes intraperitoneally infected in BALB/c mouse assessed as reduced parasite load in spleen at 50 mg/kg, po twice a day followed by omeprazole administration 1 hr prior to test compound administration for 5 consecutive days relative to control; assay type: functional; design: scale not given: the % may be the effect or the level left; details: time 5 day
Summary of the method: (§6)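 BALB/c mice (n=5) infected intraperitoneally with 1 × 10^8 L. infantum promastigotes; treatment began seven days post-infection. Oral omeprazole 10mg given 1 h before each oral dose of test compound (25, 50, 100 mg/kg) every 12 h for five consecutive days. Controls received vehicle or miltefosine 22mg/kg twice daily. Spleen and liver parasite load estimated by limiting dilution.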

[22] = tested on: Leishmania infantum; test: as §5, with “100” for “50”; assay type: functional; design: scale not given: the % may be the effect or the level left; details: time 5 day; summary of the method: as §6
[23] = tested on: Leishmania infantum; test: as §5, with “liver” for “spleen”, “25 to 100” for “50”; assay type: functional; design: scale not given: the % may be the effect or the level left; details: dose 25-100 mg/kg, time 5 day; summary of the method: as §6

Structure (SMILES): CC1CS(=O)(=O)CCN1/N=C/c1ccc([N+](=O)[O-])o1 (configuration not stated) [NIFURTIMOX]
- IC50 [1]: 1.89 µM
- IC50 [2]: 0.11 µM
- Ratio IC50 [3]: 17

Structure (SMILES): C/[N+]([O-])=C/c1ccco1
- CC50 at 72 h [4]: > 100 µM
- IC50 [5]: > 100 µM
- IC50 [6]: > 100 µM

Structure (SMILES): O=Cc1ccc([N+](=O)[O-])o1
- CC50 at 72 h [4]: 27.8 µM
- IC50 [5]: 25.2 µM
- IC50 [7]: > 57.9 µM
- IC50 [6]: 25.7 µM
- Activity [8]: -0.38 V
- selectivity ratio at 72 h [9]: < 0.5

Structure (SMILES): CC(C)(C)/[N+]([O-])=C/c1ccc([N+](=O)[O-])s1
- IC50 [1]: 4.55 µM
- CC50 at 72 h [4]: 29.8 µM
- IC50 [5]: 11.3 µM
- IC50 [6]: 13.3 µM
- IC50 [2]: 0.27 µM
- Ratio IC50 [3]: 17
- IC50 [10]: 0.31 µM
- Ratio IC50 [11]: 18
- Activity [12]: inactive
- Activity [13]: inactive
- Activity [8]: -0.64 V

Structure (SMILES): O=[N+]([O-])c1ccc(/C=[N+](\[O-])Cc2ccccc2)s1
- IC50 [1]: 0.41 µM
- CC50 at 72 h [4]: 18.5 µM
- IC50 [5]: 1.5 µM
- IC50 [7]: 5.42 µM
- IC50 [6]: 1.51 µM
- IC50 [14]: 7.18 µM
- IC50 [2]: 0.3 µM
- Ratio IC50 [3]: 1.3
- IC50 [10]: 0.76 µM
- Ratio IC50 [11]: 0.53
- selectivity ratio at 72 h [9]: 3.4
- selectivity ratio at 72 h [15]: 2.6

Structure (SMILES): C/[N+]([O-])=C/c1ccc([N+](=O)[O-])s1
- IC50 [1]: 1.12 µM
- CC50 at 72 h [4]: 24.2 µM
- IC50 [5]: 9.72 µM
- IC50 [7]: 3.81 µM
- IC50 [6]: 3.45 µM
- IC50 [2]: 0.24 µM
- Ratio IC50 [3]: 4.6
- IC50 [10]: 0.25 µM
- Ratio IC50 [11]: 4.5
- Activity [12]: inactive
- Activity [13]: inactive
- Activity [8]: -0.61 V
- selectivity ratio at 72 h [9]: 6

Structure (SMILES): C/[N+]([O-])=C\c1ccc([N+](=O)[O-])cc1
- CC50 at 72 h [4]: > 100 µM
- IC50 [5]: > 100 µM
- IC50 [6]: > 100 µM
- Activity [8]: -0.68 V

Structure (SMILES): CC(C)(C)/[N+]([O-])=C/c1ccc([N+](=O)[O-])o1
- IC50 [1]: 0.87 µM
- CC50 at 72 h [4]: 108 µM
- IC50 [5]: 1.99 µM
- IC50 [7]: 2.76 µM
- IC50 [6]: 0.36 µM
- IC50 [14]: 0.019 µM
- IC50 [2]: 0.05 µM
- Ratio IC50 [3]: 17
- IC50 [10]: 0.04 µM
- Ratio IC50 [11]: 21
- Activity [12]: inactive
- Activity [13]: inactive
- Activity [8]: -0.67 V
- selectivity ratio at 72 h [9]: 39
- selectivity ratio at 72 h [15]: 5670

Structure (SMILES): C[C@]1(COc2ccc(N3CCC(Oc4ccc(OC(F)(F)F)cc4)CC3)cc2)Cn2cc([N+](=O)[O-])nc2O1 [DELAMANID]
- IC50 [1]: 0.0015 µM
- IC50 [10]: 0.00012 µM
- Ratio IC50 [11]: 12.5

Structure (SMILES): O=[N+]([O-])c1ccc(/C=[N+](\[O-])Cc2ccccc2)o1
- IC50 [1]: 0.99 µM
- CC50 at 72 h [4]: 31.9 µM
- IC50 [5]: 0.21 µM
- IC50 [7]: 2.04 µM
- IC50 [6]: 0.22 µM
- IC50 [14]: 4.49 µM
- IC50 [2]: 1.22 µM
- Ratio IC50 [3]: 0.81
- IC50 [10]: 1.33 µM
- Ratio IC50 [11]: 0.74
- selectivity ratio at 72 h [9]: 15.6
- selectivity ratio at 72 h [15]: 5.7

Structure (SMILES): CCCCCCCCCCCCCCCCOP(=O)([O-])OCC[N+](C)(C)C [MILTEFOSINE]
- CC50 at 72 h [4]: 96.5 µM
- IC50 [5]: 7.01 µM
- IC50 [7]: 3.4 µM
- IC50 [6]: 9.81 µM
- IC50 [14]: 0.5 µM
- selectivity ratio at 72 h [9]: 28
- selectivity ratio at 72 h [15]: 193

Structure (SMILES): O=Cc1cccs1 [2-THIOPHENENECARBOXALDEHYDE]
- IC50 [5]: > 100 µM
- IC50 [6]: > 100 µM

Structure (SMILES): C/[N+]([O-])=C/c1ccc([N+](=O)[O-])o1
- IC50 [1]: 1.16 µM
- CC50 at 72 h [4]: 49.9 µM
- IC50 [5]: 9.37 µM
- IC50 [7]: 1.07 µM
- IC50 [6]: 0.88 µM
- IC50 [14]: 0.17 µM
- IC50 [2]: 0.03 µM
- Ratio IC50 [3]: 38
- IC50 [10]: 0.19 µM
- Ratio IC50 [11]: 6.1
- Activity [12]: inactive
- Activity [13]: inactive
- Activity [8]: -0.62 V
- solubility at 24 h [16]: > 10 µM
- Drug degradation [17]: > 25%
- Drug degradation [18]: 40%
- Stabilty [19]: Stable
- Stabilty [20]: Stable
- Activity [21]: 76.6%
- Activity [22]: 95%
- Activity [23]: >75%
- selectivity ratio at 72 h [9]: 47
- selectivity ratio at 72 h [15]: 295

Structure (SMILES): C/[N+]([O-])=C/c1cccs1
- CC50 at 72 h [4]: > 100 µM
- IC50 [5]: > 100 µM
- IC50 [6]: > 100 µM

Structure (SMILES): O=Cc1ccc([N+](=O)[O-])cc1
- IC50 [5]: > 100 µM
- IC50 [6]: > 100 µM
- Activity [8]: -0.58 V

Structure (SMILES): O=Cc1ccco1 [FURFURAL]
- IC50 [5]: > 100 µM
- IC50 [6]: > 100 µM

Structure (SMILES): O=Cc1ccc([N+](=O)[O-])s1
- CC50 at 72 h [4]: 6.25 µM
- IC50 [5]: 5.11 µM
- IC50 [7]: > 11.5 µM
- IC50 [6]: 1.39 µM
- selectivity ratio at 72 h [9]: < 0.5
